Compound activity deposited in PubChem BioAssay by Sanford-Burnham Center for Chemical Genomics.
The list is a sample of the results.
Apaf-1 act: activates human Apaf-1 apoptosome | 330,000 tested, 0.31% active | Apaf-1 apoptosome caspase-3 activation, DEVD-Rh110 fluorescence; stronger effect = lower value | activity change, negative = activation, % at 20 µM;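 active = activity change at or below -40% at 20 µM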
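Material: biochemical Apaf-1 apoptosome reconstitution; Medium: 20 mM HEPES buffer, pH 7.5, containing CHAPS and BSA; Reagent: dATP, cytochrome c, and (Z-DEVD)2-Rh110 caspase-3 substrate; Times: 30 min preincubation, 50 min reaction, room temperature; Signal: Rh110 fluorescence, excitation 480 nm, emission 540 nm; Measure: Caspase-3 activity via Apaf-1.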
Rh110 act interf: interferes with Rh110 fluorescence, flagging false Apaf-1 activators; shares compounds with Apaf-1 act; Rh110 fluorescence interference, quenched caspase reaction, Ex480/Em540; fluorescence interference (activity change), % at 20 µM, hits read low; 980 tested, under 10 active; AID 504616;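 active = mean activity change at or below -40% when tested at 20 µM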
Apaf-1 act conf: confirmation of human Apaf-1 activators; shares compounds with Apaf-1 act; reconstituted apoptosome caspase-3 activity, DEVD-Rh110 fluorescence; stronger effect = lower value; activity change, negative = activation, % at 20 µM; 980 tested, 5% active; AID 504617;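 active = mean activity change at or below -40%, meaning activation of 40% or more, at 20 µM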
Apaf1 act interf: shows fluorescence interference in the Apaf-1 activator assay format. shares compounds with Apaf-1 act. fluorescence interference counterscreen. EC50, µM. 55 tested, under 10 active; call rule not given here
An asterisk follows results filed as active.

What do the screens show for `C#CCOCCOCCOCCNc1nc(N2CCOCC2)nc(N2CCN(C(=O)CCCCCCCCCCNC(=O)[C@H]([C@@H](C)CC)n3cc(CCCCN=C(N)N)nn3)CC2)n1`?
Apaf-1 act: 60

What do the screens show for `Cc1cc(C)c(C#N)c(SCC(=O)Nc2nonc2N)n1`?
Apaf-1 act: 64

How did COC(=O)c1c(C(=O)OC)c2cccc3cc(-c4ccccc4)c4ccc1c4n32 do in these assays?
Apaf-1 act: 65

Results for CNS(=O)(=O)Cc1ccc2[nH]cc(CCN(C)C)c2c1 ?
Apaf-1 act: 1

Results for COc1ccc(OCc2cc(C(=O)N3CCC(OC)CC3)no2)c2ccccc12 ?
Apaf-1 act: 49

What do the screens show for `CCC(CO)Oc1cc(NCc2cccc(Cl)c2)c2ncn(C(C)C)c2c1` (stereo unspecified)?
Apaf-1 act: 73

Results for CCOC(=O)CC1C(=O)NCCN1C(=O)c1sc2ccccc2c1Cl (stereo unspecified) ?
Apaf-1 act: -260*; Rh110 act interf: -2; Apaf-1 act conf: 12

What do the screens show for `Cc1ccccc1NC1=C/C(=N\S(=O)(=O)c2cccs2)c2ccccc2C1=O`?
Apaf-1 act: 97

Results for COc1ccc(-c2[nH]nc3oc(=O)cc(C)c23)cc1 ?
Apaf-1 act: -135*; Rh110 act interf: 7; Apaf-1 act conf: 16

How did FC(F)(F)c1cc(CO[C@@H]2CCCN[C@@H]2c2ccccc2)cc(C(F)(F)F)c1 do in these assays?
Apaf-1 act: 47

Results for CCN1C(=NCCc2ccccn2)N[C@@H](c2cccc(C(F)(F)F)c2)C(C(=O)OC)=C1C ?
Apaf-1 act: -114*; Rh110 act interf: 13; Apaf-1 act conf: 9

Results for COc1cccc(/C=C2\SC(=S)N(CCCC(=O)N3CCCCC3)C2=O)c1 ?
Apaf-1 act: -137*; Rh110 act interf: 11; Apaf-1 act conf: 15

Results for CCC(Cc1ccccc1)NC(=O)CCn1cccc1 (stereo unspecified) ?
Apaf-1 act: -220*; Rh110 act interf: 2; Apaf-1 act conf: 2

How did COc1ccc(NC(=S)Nc2ccccn2)c(OC)c1 do in these assays?
Apaf-1 act: -48*; Rh110 act interf: 0; Apaf-1 act conf: 17

What do the screens show for `COc1cccc(-c2cc(C(F)(F)F)n3nc(N)nc3n2)c1`?
Apaf-1 act: -44*; Rh110 act interf: -11; Apaf-1 act conf: 10

What do the screens show for `COc1cccc(-c2sc3cc(OC)c(OC)cc3c2-c2ccc(OCCN3CCCCC3)cc2)c1`?
Apaf-1 act: 66

Results for COc1cc(/C=C/c2cc[n+](C)cc2)ccc1OCC(=O)Nc1ccc(Cl)c(Cl)c1 ?
Apaf-1 act: 73

What do the screens show for `O=C(COC(=O)c1cc(S(=O)(=O)N2CCc3ccccc3C2)ccc1Cl)NCc1ccco1`?
Apaf-1 act: 43

What do the screens show for `CCOC(=O)C1=C(CN2CCN(c3ccc(F)cc3)CC2)NC(=O)NC1c1cccs1` (stereo unspecified)?
Apaf-1 act: 41

How did COc1ccccc1-c1nnc(C2CCN(S(=O)(=O)c3cccc([N+](=O)[O-])c3)CC2)o1 do in these assays?
Apaf-1 act: -53*; Rh110 act interf: 0; Apaf-1 act conf: 8

How did C=C(C)C(=O)Nc1ccc2c(c1)OCCOCCOCCO2 do in these assays?
Apaf-1 act: -447*

How did N#C[C@@H]1[C@@H]2C(=O)N(c3ccc4c(c3)OCCO4)C(=O)[C@@H]2C2c3ccccc3C=CN21 (stereo partly specified) do in these assays?
Apaf-1 act: 78

How did CCN1/C(=C/C=C/c2oc3ccc4ccccc4c3[n+]2CC)Oc2ccc3ccccc3c21 do in these assays?
Apaf-1 act: 76

How did COc1ccccc1N1C(C)=CC(=C(C#N)c2nc3ccccc3s2)C=C1C do in these assays?
Apaf-1 act: 56

Results for Cc1cccc(NC(=O)CC2Nc3cccc4cccc(c34)NC2=O)c1 (stereo unspecified) ?
Apaf-1 act: 71

How did C/C(=N\NC(=O)c1ccccc1)c1ccc(NC(=O)c2cccs2)cc1 do in these assays?
Apaf-1 act: -143*; Rh110 act interf: -3; Apaf-1 act conf: 10

What do the screens show for `O=[N+]([O-])c1cccnc1SCc1ccccc1`?
Apaf-1 act: -514*; Rh110 act interf: 10; Apaf-1 act conf: 9

What do the screens show for `COc1ccc(OCc2cc(C(=O)NC3CCOCC3)no2)c2ccccc12`?
Apaf-1 act: 41

How did COC(=O)c1c(NC(=O)c2ccc(OC(C)C)cc2)sc2c1CC(C)(C)NC2(C)C do in these assays?
Apaf-1 act: 53

What do the screens show for `O=C1OC(Nc2ccc3ncccc3c2)c2ccccc21` (stereo unspecified)?
Apaf-1 act: 82

Results for CCOC(=O)C1CCN(C(=O)c2ccccc2NS(=O)(=O)c2ccccc2)CC1 ?
Apaf-1 act: -496*; Rh110 act interf: 16; Apaf-1 act conf: 19

How did COc1ccc(CC(=O)NNS(=O)(=O)c2ccc([N+](=O)[O-])cc2)cc1OC do in these assays?
Apaf-1 act: -479*; Rh110 act interf: 6; Apaf-1 act conf: 11

What do the screens show for `O=C1CN(C(=O)c2cnccn2)c2ccccc2N1`?
Apaf-1 act: -47*; Rh110 act interf: 16; Apaf-1 act conf: 11

Results for Cn1c(NC(=O)c2ccc(Cl)s2)cc(=O)n(C)c1=O ?
Apaf-1 act: 66

What do the screens show for `COc1ccc(NC(=O)CN(C)C(=O)C2CSC3(C)CCC(=O)N23)cc1` (stereo unspecified)?
Apaf-1 act: 43

What do the screens show for `Cc1[nH]n(-c2ccccc2)c(=O)c1C(C[N+](=O)[O-])c1ccc(Cl)cc1` (stereo unspecified)?
Apaf-1 act: 88

Results for COc1ccc(OC)c(S(=O)(=O)Oc2ccc(N)c3ccccc23)c1 ?
Apaf-1 act: 69

How did CCc1ccc(CNc2ccc(O)cc2)cc1 do in these assays?
Apaf-1 act: 96

How did CCS(=O)(=O)NCCc1csc(C)n1 do in these assays?
Apaf-1 act: -484*; Rh110 act interf: 8; Apaf-1 act conf: 12

What do the screens show for `COc1ccc(CN(CCN(C)C)c2ccccn2)cc1`?
Apaf-1 act: 3

What do the screens show for `COCCN1C=C2C(=O)C(C)(OC(=O)CCC(=O)OC)C(=O)C=C2C=C1C1CC1` (stereo unspecified)?
Apaf-1 act: 43

How did NC(=O)[C@@H]1CCCNc2c(I)cc([N+](=O)[O-])cc2C(=O)N[C@@H](CCCN=C(N)N)C(=O)N[C@@H](CCCN=C(N)N)C(=O)N1 do in these assays?
Apaf-1 act: 41

What do the screens show for `CCOc1cc(CNc2ccc(N3CCCC3)cc2)cc(Cl)c1OC`?
Apaf-1 act: 55

What do the screens show for `CC(=O)CC(c1ccccc1)c1c(O)c2ccccc2oc1=O` (stereo unspecified)?
Apaf-1 act: 4

How did CCC(CO)Oc1cc(NCc2ccc(F)cc2)c2ncn(C(C)C)c2c1 (stereo unspecified) do in these assays?
Apaf-1 act: 43

Results for COc1ccc2c(c1)OC/C(=C/c1cccs1)C2=O ?
Apaf-1 act: -94*; Rh110 act interf: 5; Apaf-1 act conf: 12
